Experiments:
[1] = Cytotoxicity against human Hep3B cells; format: functional, cell-based, Hep 3B2
[2] = tested on: HT-29; assay: Cytotoxicity against human HT-29 cells after 24 hrs; format: functional, cell-based; details: HT-29, 24 h
Method in brief: (§1)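 Cell growth inhibition assay on human cancer lines KB, MCF-7, HT29, HepG2 and A549. IC50 is defined as the concentration that inhibits cell growth by 50%.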

[3] = tested on: HepG2; assay: Cytotoxicity against human HepG2 cells after 24 hrs; format: functional, cell-based; details: HepG2, 24 h; method in brief: as §1
[4] = tested on: MDA-MB-231; assay: Cytotoxicity against human MDA-MB-231 cells; format: functional, cell-based
[5] = tested on: A549; assay: Cytotoxicity against human A549 cells after 24 hrs; format: functional, cell-based; details: A549, 24 h; method in brief: as §1
[6] = tested on: KB; assay: Cytotoxicity against human KB cells after 24 hrs; format: functional, cell-based; method in brief: as §1
[7] = tested on: MCF7; assay: Cytotoxicity against human MCF7 cells after 24 hrs; format: functional, cell-based; details: MCF7, 24 h; method in brief: as §1
[8] = tested on: WEHI-164; assay: Cytotoxicity against mouse WEHI164 cells; format: functional, cell-based
[9] = tested on: P388; assay: Cytotoxicity against mouse P388 cells; format: functional, cell-based
[10] = tested on: KB; assay: Cytotoxicity against human KB cells after 24 hrs
[11] = tested on: MCF7; assay: Cytotoxicity against human MCF7 cells after 24 hrs; details: MCF7, 24 h
[12] = tested on: HepG2; assay: Cytotoxicity against human HepG2 cells after 24 hrs; details: HepG2, 24 h
[13] = tested on: HT-29; assay: Cytotoxicity against human HT-29 cells after 24 hrs; details: HT-29, 24 h
[14] = tested on: A549; assay: Cytotoxicity against human A549 cells after 24 hrs; details: A549, 24 h

## O=C1C=CCC(/C=C/c2ccccc2)O1 (racemic)
[1]
  IC50: 5.4 µM
[2]
  IC50: 10.1 µM
[3]
  IC50: 2400 nM
[4]
  IC50: 5.4 µM
[5]
  IC50: 9100 nM
[6]
  IC50: 3000 nM
[7]
  IC50: 3500 nM
[8]
  IC50: 8.5 µM
[9]
  IC50: 3.8 µM

## O=C1C=C[C@H](O)[C@H]([C@H](O)[C@H](OC(=O)/C=C/C(F)(F)F)c2ccccc2)O1
[2]
  IC50: 4.5 µM
[3]
  IC50: 1800 nM
[5]
  IC50: 3000 nM
[6]
  IC50: 1400 nM
[7]
  IC50: 1600 nM

## O=C1C=C[C@H](O)[C@H]([C@H](O)[C@H](OC(=O)/C=C/c2ccccc2)c2ccccc2)O1 [HOWIINOL A]
[2]
  IC50: 2.6 µM
[3]
  IC50: 1600 nM
[5]
  IC50: 1500 nM
[6]
  IC50: 900 nM
[7]
  IC50: 1100 nM

## O=C1C=CCC(/C=C/C(F)(F)F)O1 (racemic)
[10]
  IC50: > 10 µM
[11]
  IC50: > 10 µM
[12]
  IC50: > 10 µM
[13]
  IC50: > 10 µM
[14]
  IC50: > 10 µM

## O=C1C=CC[C@H](/C=C/c2ccccc2)O1 [GONIOTHALAMIN]
[1]
  IC50: 5.4 µM
[3]
  IC50: 1600 nM
[4]
  IC50: 5.4 µM
[7]
  IC50: 4500 nM
[8]
  IC50: 8.5 µM
[9]
  IC50: 3.8 µM
